Among the data in ChEMBL document CHEMBL3421537, “Synthesis and biological evaluation of nitrated 7-, 8-, 9-, and 10-hydroxyindenoisoquinolines as potential dual topoisomerase I (Top1)-tyrosyl-DNA phosphodiesterase I (TDP1) inhibitors” (J Med Chem, 2015) are GI50, inhibition and Activity values, retold here.

For orientation: GI50 means the concentration that inhibits growth by half. Read a low GI50 as greater sensitivity of the cells.

In one assay the test system is MCF7. Description: Cytotoxicity against human MCF7 cells. The class given is functional. In outline:
(§1)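 NCI-60 screen (NCI-DTP): one-dose prescreen at 10 μM, then five concentrations from 100 μM to 10 nM for compounds passing the cutoff. GI50 (50% growth inhibition) interpolated from the five-dose data. Single determination.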

The target of assay [1] is T1, DNA topoisomerase 1 (Homo sapiens) (UniProt P11387).
T1 sequence (whole entry): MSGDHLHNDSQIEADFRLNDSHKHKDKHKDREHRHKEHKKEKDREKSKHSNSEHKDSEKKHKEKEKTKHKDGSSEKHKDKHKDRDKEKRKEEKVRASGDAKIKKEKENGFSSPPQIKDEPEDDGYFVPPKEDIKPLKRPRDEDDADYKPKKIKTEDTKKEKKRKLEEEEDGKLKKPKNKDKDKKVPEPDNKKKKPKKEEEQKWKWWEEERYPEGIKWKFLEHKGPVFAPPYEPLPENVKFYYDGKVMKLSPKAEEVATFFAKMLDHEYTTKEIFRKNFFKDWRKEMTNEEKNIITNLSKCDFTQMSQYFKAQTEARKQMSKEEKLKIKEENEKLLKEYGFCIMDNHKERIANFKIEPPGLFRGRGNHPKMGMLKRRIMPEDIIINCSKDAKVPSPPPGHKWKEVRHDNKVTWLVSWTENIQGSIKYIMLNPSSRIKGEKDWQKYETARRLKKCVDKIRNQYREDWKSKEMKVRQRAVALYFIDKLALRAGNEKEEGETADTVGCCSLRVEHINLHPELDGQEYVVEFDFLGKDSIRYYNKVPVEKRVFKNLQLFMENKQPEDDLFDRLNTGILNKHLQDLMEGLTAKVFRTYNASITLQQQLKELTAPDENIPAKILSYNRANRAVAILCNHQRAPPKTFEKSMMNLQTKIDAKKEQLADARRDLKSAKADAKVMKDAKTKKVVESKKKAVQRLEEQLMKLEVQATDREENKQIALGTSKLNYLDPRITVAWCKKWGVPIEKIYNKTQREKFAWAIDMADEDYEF
Kind of assay: Inhibition of human recombinant Top1 expressed in baculovirus-infected insect Sf9 cells using 3'-[32P]-end-labeled 117 bp DNA as substrate assessed as inhibition of DNA cleavage after 20 mins by PAGE analysis relative to 1 uM camptothecin. In outline: (§2)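 About 2 nM 3′-[32P]-end-labeled 117-bp DNA (Klenow fill-in with [α32P]dGTP) incubated with recombinant Top1 and compound for 20 min at room temperature. Stopped with 0.5% SDS, run on 20% denaturing PAGE, read by phosphorimager. Cleavage bands scored visually against 1 μM camptothecin on a 0 to +++++ scale.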

A short description of assay [2]: Cytotoxicity against human OVCAR3 cells. As to conditions: OVCAR-3. Type of assay: functional. In outline: as §1
Assay [3] is described as follows: Cytotoxicity against human UACC62 cells. The class given is functional. Particulars: UACC-62. An outline of the steps: as §1
For a further assay, the system named is DU-145. Kind of assay: Cytotoxicity against human DU145 cells. Type of assay: functional. An outline of the steps:
as §1

Assay [4] concerns the target T1, DNA topoisomerase 1 (Homo sapiens). Description: Poisoning activity at human recombinant Top1 expressed in baculovirus-infected insect Sf9 cells using 3'-[32P]-end-labeled 117 bp DNA as substrate assessed as trapping of enzyme cleavage complex at 0.005 to 100 uM measured after 20 mins by PAGE analysis. In outline: as §2
Another assay concerns SN12C. Kind of assay: Cytotoxicity against human SN12C cells. Type of assay: functional. An outline of the steps:
as §1

Assay [5] has as its target T1, DNA topoisomerase 1 (Homo sapiens). Description: Poisoning activity at human recombinant Top1 expressed in baculovirus-infected insect Sf9 cells using 3'-[32P]-end-labeled 117 bp DNA as substrate assessed as delay in reversal of drug-enzyme-DNA cleavage complex formation at 1 uM measured over 10 mins by PAGE analysis.
The test system of another assay is SF-539. Kind of assay: Cytotoxicity against human SF539 cells. The class given is functional. An outline of the steps: as §1
The nature of assay [6]: Cytotoxicity against human HCT116 cells. Type of assay: functional. Particulars: HCT-116. In outline: as §1

The source made the active and inactive calls.

Turning to `O=C1c2cc(O)ccc2-c2c1c1ccc([N+](=O)[O-])cc1c(=O)n2CCCBr`, the 50% growth inhibitory concentration (GI50) in the assay on MCF7 is under 10 nM; in assay [2], 23 nM; in [3], under 10 nM; in the assay with DU-145, under 10 nM; in the assay on SN12C it was under 10 nM; in the assay on SF-539, under 10 nM. For the same molecule, in [6], the 50% growth inhibitory concentration (GI50) is under 10 nM. Besides, in [1], the inhibition result is “Active”. For the same molecule, the outcome in assay [4] and in assay [5] was Active.
Turning to `CC[C@@]1(O)C(=O)OCc2c1cc1n(c2=O)Cc2cc3ccccc3nc2-1`, the result in [5] was inactive.
